Source: ChEMBL document CHEMBL1255544, “Synthesis and evaluation of novel chloropyrrole molecules designed by molecular hybridization of common pharmacophores as potential antimicrobial agents” (2010)
Values after ≈ are worked out from the molar mass of the structure shown. Active and inactive are the calls of the source. No cut-off for these calls is given here.

Key:
[1] = test system: Staphylococcus aureus; assay: Antimicrobial activity against Staphylococcus aureus ATCC 25923 after 24 hrs by broth dilution method; format: functional; details: ATCC 25923, 24 h
Outline: (§1)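 MIC by broth dilution: the lowest concentration (highest dilution) that arrested bacterial or fungal growth. Strains were E. coli ATCC-25922, S. aureus ATCC-25923, P. aeruginosa ATCC-27853 and C. albicans.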

[2] = test system: Pseudomonas aeruginosa; assay: Antimicrobial activity against Pseudomonas aeruginosa ATCC 27853 after 24 hrs by broth dilution method; format: functional; details: ATCC 27853, 24 h; outline: as §1
[3] = test system: Candida albicans; assay: Antimicrobial activity against Candida albicans after 48 hrs by broth dilution method; format: functional; outline: as §1
[4] = test system: Candida albicans; assay: Antimicrobial activity against Candida albicans after 48 hrs by agar dilution method; format: functional
Outline: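 Candida albicans tested by agar dilution, with compounds in DMSO.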

[5] = test system: Klebsiella pneumoniae; assay: Antimicrobial activity against Klebsiella pneumoniae after 24 hrs by disk diffusion method; format: functional
Outline: (§2)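 Zone of inhibition by disc diffusion against E. coli ATCC-25922, S. aureus ATCC-25923, P. aeruginosa ATCC-27853 and recultured Klebsiella pneumoniae.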

[6] = test system: Pseudomonas aeruginosa; assay: Antimicrobial activity against Pseudomonas aeruginosa ATCC 27853 after 24 hrs by disk diffusion method; format: functional; outline: as §2
[7] = test system: Staphylococcus aureus; assay: Antimicrobial activity against Staphylococcus aureus ATCC 25923 after 24 hrs by disk diffusion method; format: functional; outline: as §2
[8] = test system: Escherichia coli; assay: Antimicrobial activity against Escherichia coli ATCC […] after 24 hrs by disk diffusion method; format: functional; outline: as §2
[9] = test system: Escherichia coli; assay: Antimicrobial activity against Escherichia coli ATCC […] after 24 hrs by broth dilution method; format: functional; outline: as §1
[10] = test system: Klebsiella pneumoniae; assay: Antimicrobial activity against Klebsiella pneumoniae at 100 ug/ml after 24 hrs by broth dilution method; format: functional, organism-based

Structure (SMILES)	MIC [1] [µg/mL]	MIC [2] [µg/mL]	MIC [3] [µg/mL]	MIC [9] [µg/mL]	diameter of the inhibition zone (DIZ) [4] [mm]	diameter of the inhibition zone (DIZ) [5] [mm]	diameter of the inhibition zone (DIZ) [6] [mm]	diameter of the inhibition zone (DIZ) [7] [mm]	diameter of the inhibition zone (DIZ) [8] [mm]	Activity [10]
O=C(N/N=C/c1ccccc1O)c1cc(Cl)c[nH]1	6.25 (≈ 23.7 µM)	100 (≈ 379 µM)	25 (≈ 94.8 µM)	6.25 (≈ 23.7 µM)	18	–	14	17	20	inactive
C[C@@H]1[C@H](O)[C@@H](C)/C=C/C=C/C=C/C=C/C=C/C=C/C=C/[C@H](O[C@@H]2O[C@H](C)[C@@H](O)[C@H](N)[C@@H]2O)C[C@@H]2O[C@](O)(C[C@@H](O)C[C@@H](O)[C@H](O)CC[C@@H](O)C[C@@H](O)CC(=O)O[C@H]1C)C[C@H](O)[C@H]2C(=O)O [AMPHOTERICIN B]	–	–	1.56 (≈ 1.69 µM)	–	25	–	–	–	–	–
O=C(/C=C/c1ccccc1O)c1cc(Cl)c[nH]1	12.5 (≈ 50.5 µM)	25 (≈ 101 µM)	50 (≈ 202 µM)	25 (≈ 101 µM)	15	–	18	16	10	inactive
O=C(N/N=C/c1ccccc1)c1cc(Cl)c[nH]1	12.5 (≈ 50.5 µM)	100 (≈ 404 µM)	25 (≈ 101 µM)	12.5 (≈ 50.5 µM)	20	–	14	17	14	inactive
COc1ccc(/C=N/NC(=O)c2cc(Cl)c[nH]2)cc1	12.5 (≈ 45 µM)	100 (≈ 360 µM)	25 (≈ 90 µM)	12.5 (≈ 45 µM)	15	–	14	18	10	inactive
O=C(N/N=C/c1ccco1)c1cc(Cl)c(Cl)[nH]1	1.56 (≈ 5.73 µM)	25 (≈ 91.9 µM)	12.5 (≈ 45.9 µM)	3.12 (≈ 11.5 µM)	23	20	24	26	24	–
O=C(N/N=C/c1c(O)cccc1O)c1cc(Cl)c[nH]1	3.12 (≈ 11.2 µM)	50 (≈ 179 µM)	25 (≈ 89.4 µM)	6.25 (≈ 22.3 µM)	18	–	14	24	21	inactive
O=C(N/N=C/c1ccco1)c1cc(Cl)c[nH]1	25 (≈ 105 µM)	100 (≈ 421 µM)	25 (≈ 105 µM)	25 (≈ 105 µM)	21	–	15	24	23	inactive
O=C(/C=C/c1ccco1)c1cc(Cl)c[nH]1	12.5 (≈ 56.4 µM)	25 (≈ 113 µM)	50 (≈ 226 µM)	12.5 (≈ 56.4 µM)	18	–	17	22	20	inactive
O=C(N/N=C/c1ccc(Cl)cc1)c1cc(Cl)c[nH]1	3.12 (≈ 11.1 µM)	100 (≈ 354 µM)	25 (≈ 88.6 µM)	12.5 (≈ 44.3 µM)	17	–	15	26	16	inactive
CN(C)c1ccc(/C=N/NC(=O)c2cc(Cl)c[nH]2)cc1	12.5 (≈ 43 µM)	100 (≈ 344 µM)	25 (≈ 86 µM)	12.5 (≈ 43 µM)	18	–	14	10	17	inactive

Second part, led by results:

MIC [1] [µg/mL]	MIC [2] [µg/mL]	MIC [3] [µg/mL]	MIC [9] [µg/mL]	Structure (SMILES)	diameter of the inhibition zone (DIZ) [4] [mm]	diameter of the inhibition zone (DIZ) [5] [mm]	diameter of the inhibition zone (DIZ) [6] [mm]	diameter of the inhibition zone (DIZ) [7] [mm]	diameter of the inhibition zone (DIZ) [8] [mm]	Activity [10]
1.56 (≈ 4.56 µM)	25 (≈ 73.1 µM)	12.5 (≈ 36.5 µM)	3.12 (≈ 9.13 µM)	COc1ccc(OC)c(/C=N/NC(=O)c2cc(Cl)c(Cl)[nH]2)c1	24	18	13	24	20	–
6.25 (≈ 20.3 µM)	100 (≈ 325 µM)	25 (≈ 81.2 µM)	12.5 (≈ 40.6 µM)	COc1ccc(OC)c(/C=N/NC(=O)c2cc(Cl)c[nH]2)c1	13	–	15	20	15	inactive
6.25 (≈ 20 µM)	25 (≈ 80.1 µM)	12.5 (≈ 40 µM)	12.5 (≈ 40 µM)	COc1ccc(/C=N/NC(=O)c2cc(Cl)c(Cl)[nH]2)cc1	24	16	20	20	19	–
3.12 (≈ 10.4 µM)	25 (≈ 83.2 µM)	50 (≈ 166 µM)	6.25 (≈ 20.8 µM)	O=C(/C=C/c1ccc(Cl)cc1)c1cc(Cl)c(Cl)[nH]1	14	17	16	25	16	–
6.25 (≈ 19.2 µM)	100 (≈ 307 µM)	50 (≈ 153 µM)	6.25 (≈ 19.2 µM)	COc1ccc(OC)c(/C=C/C(=O)c2cc(Cl)c(Cl)[nH]2)c1	15	16	15	22	20	–
12.5 (≈ 40.6 µM)	100 (≈ 325 µM)	25 (≈ 81.2 µM)	12.5 (≈ 40.6 µM)	COc1ccc(/C=N/NC(=O)c2cc(Cl)c[nH]2)cc1OC	20	–	16	20	12	inactive
1.56 (≈ 5.23 µM)	50 (≈ 168 µM)	12.5 (≈ 41.9 µM)	3.12 (≈ 10.5 µM)	O=C(N/N=C/c1ccccc1O)c1cc(Cl)c(Cl)[nH]1	16	19	18	22	18	–
3.12 (≈ 9.58 µM)	25 (≈ 76.6 µM)	50 (≈ 153 µM)	6.25 (≈ 19.2 µM)	COc1ccc(/C=C/C(=O)c2cc(Cl)c(Cl)[nH]2)cc1OC	18	18	17	24	15	–
1.56 (≈ 4.93 µM)	25 (≈ 79 µM)	12.5 (≈ 39.5 µM)	3.12 (≈ 9.87 µM)	O=C(N/N=C/c1ccc(Cl)cc1)c1cc(Cl)c(Cl)[nH]1	20	20	16	24	22	–
1.56 (≈ 4.56 µM)	12.5 (≈ 36.5 µM)	12.5 (≈ 36.5 µM)	3.12 (≈ 9.13 µM)	COc1ccc(/C=N/NC(=O)c2cc(Cl)c(Cl)[nH]2)cc1OC	24	17	18	25	20	–
12.5 (≈ 47.8 µM)	25 (≈ 95.5 µM)	50 (≈ 191 µM)	12.5 (≈ 47.8 µM)	COc1ccc(/C=C/C(=O)c2cc(Cl)c[nH]2)cc1	12	–	15	18	16	inactive
1.56 (≈ 6.09 µM)	25 (≈ 97.6 µM)	50 (≈ 195 µM)	3.12 (≈ 12.2 µM)	O=C(/C=C/c1ccco1)c1cc(Cl)c(Cl)[nH]1	14	15	17	25	21	–
12.5 (≈ 47 µM)	100 (≈ 376 µM)	50 (≈ 188 µM)	25 (≈ 93.9 µM)	O=C(/C=C/c1ccc(Cl)cc1)c1cc(Cl)c[nH]1	13	–	16	16	12	inactive
12.5 (≈ 42.8 µM)	100 (≈ 343 µM)	50 (≈ 171 µM)	12.5 (≈ 42.8 µM)	COc1ccc(/C=C/C(=O)c2cc(Cl)c[nH]2)cc1OC	12	–	14	13	16	inactive
12.5 (≈ 42.8 µM)	100 (≈ 343 µM)	50 (≈ 171 µM)	12.5 (≈ 42.8 µM)	COc1ccc(OC)c(/C=C/C(=O)c2cc(Cl)c[nH]2)c1	16	–	15	19	18	inactive
